A selection: hits, their analogues and other compounds. The true share with any hit is near 4.1%.
MEKK2 WT-MEK5: raises or lowers MEK5 binding to wildtype human MEKK2 PB1 domain; bead flow cytometry, Alexa488-MEK5 binding to MEKK2 WT; actives lie on both sides; binding response (% of control), % at 10 µM; actives 1.1% (n = 290,000); AID 1531; in the data active means binding response below about 67% or above about 130%; inconclusive means no clear call, values can overlap the other calls; inactive means in between
DNA FID counter: displaces DNA intercalator in HCV helicase counter-screen; inhibition, % at 7.9 µM; actives 0.17% (n = 290,000); AID 1845; DNA fluorescent intercalator displacement, fluorescence; in the data active means inhibition above about 37%;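 further: 0% = vehicle and 100% = reference compound; higher means more ethidium bromide displaced from hairpin DNA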
MEKK2mut PB1 HTS: signal of MEK5 binding to mutant human MEKK2 PB1 domain; bead flow cytometry, Alexa488-MEK5 binding to MEKK2 mutant; percent response, % at 10 µM; actives 0.35% (n = 290,000); in the data active means percent response above about 24%, passing the limit was not always enough
NS3 helicase inh: HCV NS3 helicase inhibition. NS3 helicase DNA unwinding, Cy5 molecular beacon fluorescence. AID 1800. inhibition, % at 10.9 µM. actives 0.56% (n = 290,000);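 active means inhibition above the mean of all tested compounds plus 3 SD, set per campaign, cut at about 35% in these data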;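 further: 0% = DMSO wells and 100% = thioflavine S control wells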
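System: NS3 helicase fragment of HCV / Schedule: 1 h at 25 °C / Control set: DMSO alone as 0% and 110 µM thioflavine S as 100% / Reagent: Cy5/quencher beacon DNA duplex and ATP to start / Technique: Cy5 fluorescence / Replication: singlicate / Evaluation: % inhibition of end-to-start signal ratio versus controls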
T cruzi repl: T. cruzi replication inhibition; T. cruzi beta-gal in NIH3T3, luminescence, 90 h; inhibition, % (test concentration not listed); actives 1.4% (n = 300,000); AID 1885;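 active means mean inhibition across valid replicates above about 55%, limit read from the data; inconclusive means mean below that limit but half or more replicates reach it; inactive means mean below it, under half of replicates reach it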;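 further: signal also drops with host cell toxicity which is not excluded here; 0% = plate median of DMSO wells and 100% = zero luminescence signal; higher percent means less beta-gal luminescence so fewer parasites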
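assay system = mouse NIH/3T3 fibroblasts infected with β-gal-expressing T. cruzi Tulahuen C4 | input = 5,000 NIH/3T3 host cells per well | buffer or medium = DMEM plus 2% FBS | timing = 3 h host attachment, then at least 90 h co-culture | measured by = GalScreen luminescence, 60 min | evaluation = luminescence reflecting intracellular parasite burden, expressed as percent inhibition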
MEKK3 PB1 HTS: modulators (inhibitors or enhancers) of MEK5 binding to human MEKK3 PB1 domain. actives 1.4% (n = 290,000). AID 1529. binding response (% of control), % at 10 µM. Q99759. bead-based flow cytometry, Alexa488-MEK5 binding to MEKK3; actives lie on both sides; 0 = blocked by unlabeled MEK5, 100 = vehicle;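 active means binding response more than 3 SD above or below the average of its plate-row segment, actives on both sides; inconclusive means wells at one plate position flagged as instrument error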;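 further: Alexa488 bead fluorescence after subtracting the streptavidin-only scavenger bead signal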
Target sequence (Q99759 whole entry, looked up, the tested form may be a part): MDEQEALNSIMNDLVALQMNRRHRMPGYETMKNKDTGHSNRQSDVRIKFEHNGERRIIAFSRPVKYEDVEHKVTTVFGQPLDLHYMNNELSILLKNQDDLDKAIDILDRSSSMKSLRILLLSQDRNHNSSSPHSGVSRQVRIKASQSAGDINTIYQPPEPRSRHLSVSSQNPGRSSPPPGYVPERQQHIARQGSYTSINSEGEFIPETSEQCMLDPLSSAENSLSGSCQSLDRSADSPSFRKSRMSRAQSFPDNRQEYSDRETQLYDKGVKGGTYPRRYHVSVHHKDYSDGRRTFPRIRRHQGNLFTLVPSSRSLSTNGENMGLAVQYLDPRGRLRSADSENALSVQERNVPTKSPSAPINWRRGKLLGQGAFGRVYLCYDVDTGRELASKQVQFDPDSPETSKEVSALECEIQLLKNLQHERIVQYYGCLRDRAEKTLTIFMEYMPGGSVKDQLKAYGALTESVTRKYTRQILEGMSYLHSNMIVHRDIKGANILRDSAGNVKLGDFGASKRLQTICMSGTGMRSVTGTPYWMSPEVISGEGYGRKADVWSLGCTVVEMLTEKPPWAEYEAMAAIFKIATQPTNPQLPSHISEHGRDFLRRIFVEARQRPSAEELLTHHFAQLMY
Numbers without * were called inactive; ? = inconclusive; . = no result given; [ ] = dose if it differs, or a comment.

SMILES	MEKK2 WT-MEK5	DNA FID counter	MEKK2mut PB1 HTS	NS3 helicase inh	T cruzi repl	MEKK3 PB1 HTS
CCC(CC)c1nc(C(N)=O)c2[nH]c(=O)n(-c3ccc(OC)c(OC)c3)c2n1	93	-30	-7	3	-13	95
COc1cccc(C(=O)C2CCCN(C/C=C/c3ccccc3OC)C2)c1 (configuration not stated)	98	23	-7	-22	52	105
N#C/C(C(N)=O)=C1/SC=C(c2ccccc2)N1c1ccccc1	96	-16	20	2	9	107
CCCC(=O)OCCNc1cc(Sc2nccn2C)c2nonc2c1[N+](=O)[O-]	105	4	-1	-9	61*	102
COc1ccccc1N1CCN(C(=O)CCC(=O)O)CC1	102	1	0	1	3	101
Cc1nn(C)c(C(=O)Nc2ccc(S(=O)(=O)NC34CC5CC(CC(C5)C3)C4)cc2)c1Br	98	-1	3	4	59*	93
Cc1ccc(CNC(=O)C2CCCN(c3cnccn3)C2)cc1 (configuration not stated)	100	-5	-1	1	6	101
CC(C)C(NC(=O)C12CC3CC(CC(C3)C1)C2)C(=O)N/N=C/C1=C(N2CCOCC2)C(=C\c2cccc([N+](=O)[O-])c2)/CC1 (configuration not stated)	102	-11	-1	10	56*	109
Cn1nc([N+](=O)[O-])nc1Oc1ccc(C(C)(C)C)cc1	94	1	-1	-3	64*	105
CCN1CCN(c2ccc(S(=O)(=O)N3CCCCC3)cc2NC(=O)c2cc3ccccc3o2)CC1	.	.	.	.	76*	.
CCOc1ccc(NCc2cccn2-c2nnc(N3CCC(C(=O)NCCCN4CCCCC4CC)CC3)s2)cc1 (configuration not stated)	133	40*	24*	-83	38	104
O=C(O)c1cccc(N/N=C/c2sc(N3CCOCC3)nc2-c2ccccc2)c1	97	-15	0	4	0	102
N#CCC(=O)N/N=C/c1cc(-c2ccccc2)n(-c2ccc(Cl)cc2)c1-c1ccccc1	62	6	-13	-2	60*	74
CC(=O)c1c(C)[nH]c(C(=O)Nc2nc(-c3ccc(-c4ccccc4)cc3)cs2)c1C	91	-5	2	7	69*	97
C=CCN1CCN(C(CCC)c2nnnn2Cc2ccco2)CC1 (configuration not stated)	101	3	1	6	-10	99
CC[n+]1oc(-c2ccccc2)cc1C	100	-1	-2	9	-9	101
CCC(=O)N1CCN(c2ccc(NC(=O)c3ccc([N+](=O)[O-])o3)cc2)CC1	109	-3	4	-8	72*	109
COc1ccc(-n2cc(CN3CCCC3)c(-c3cccc(F)c3)n2)cc1	112	22	8	-23	5	93
Cc1ccc(NC(=O)ON=C2CCCC2)cc1	105	-5	-1	11	5	104
Nc1nc(-c2ccc(Cl)cc2)nn1C(=O)c1cccnc1	110	6	8	2	-10	105
Fc1cccc(C[n+]2csc3ccccc32)c1	99	-13	5	8	55*	102
CNC(=S)N(CCc1c(C)[nH]c2ccc(Cl)cc12)Cc1cccs1	102	-2	0	-18	60*	104
O=C(COc1ccc([N+](=O)[O-])cc1)NCc1ccncc1	100	1	0	-3	-5	102
CCN(CC)c1ccc(Nc2nc(N3CCOCC3)c3ccccc3n2)cc1	120	7	4	-20	44	102
Cc1cc(C)cc(OCC(=O)N/N=C/c2ccc([N+](=O)[O-])o2)c1	99	-4	0	36	60*	101
SMILES	MEKK2 WT-MEK5	DNA FID counter	MEKK2mut PB1 HTS	NS3 helicase inh	T cruzi repl	MEKK3 PB1 HTS
CCOC(=O)N1CCN(c2ccncc2S(=O)(=O)N2CCCCC2)CC1	104	-26	5	24	26	104
N=c1c2c(n(Cc3ccc(Br)cc3)c3c1CCC3)CCCC2	107	13	-1	-29	67*	103
COC(=O)c1ccc(CNC(=O)COC(=O)CC23CC4CC(CC(Br)(C4)C2)C3)cc1	107	-24	-1	4	5	103
COc1ccc(C(CC(=O)O)NC(=O)c2ccco2)cc1 (configuration not stated)	99	-3	-1	-3	-9	102
N#Cc1ccc(CSc2nc(N)cc(N)n2)cc1	103	-2	0	7	-2	97
Cc1csc(=O)n1CCC(=O)OCC(=O)NNC(=O)c1ccccc1	.	.	.	.	-4	.
COc1ccccc1NC(=O)CSc1ccc(-c2ccc(-n3cccn3)cc2)nn1	.	.	.	.	-1	.
c1ccc(CN2CCN(c3nc(-c4ccccc4)nc(-n4ccnc4)n3)CC2)cc1	129	-11	5	-25	60*	105
CCCCNc1c(-c2ccc(SC3CCCCC3)cc2)nc2ccccn12	.	.	.	.	71*	.
COc1ccc(S(=O)(=O)NCCN2CCOCC2)cc1[N+](=O)[O-]	-11*[inhibitor]	-2	-32	2	-4	0.0*[inhibitor]
CC(C)c1ccc(CNCCCSc2ncccn2)cc1	108	11	-3	-23	71*	94
CCN(CC)c1ccc(-c2sc(Nc3ccccc3)n[n+]2-c2ccc(F)cc2)cc1	33*	-9	76*	-82	29	103
COc1cc(O)c(C(CCN2CCCC(C)C2)c2cc(OC)c(OC)c(OC)c2)c(OC)c1 (configuration not stated)	95	.	1	.	-8	94
Cc1c2c(n3c(nc4ccccc43)c1C#N)N(CCCN(C)C)CC2	96	15	-42	-2	63*	92
COc1cccc(CNC(=O)CN2C(=O)CSc3ccc(S(=O)(=O)N4CCCC4)cc32)c1	92	-16	-2	5	-3	94
Cc1ccc(-n2c(-c3cccs3)nc3nc4ccccc4nc32)cc1	91	0	-1	4	-4	122
CC(=O)c1cccc(NC(=O)CNC(=O)c2sc3ccccc3c2Cl)c1	.	.	.	.	2	.
Cc1ccc(/C=C/C2=Cc3c(sc(NC(=O)CSc4n[nH]c(N)n4)c3C#N)C(C)(C)C2)o1	78	-22	-14	45*	-2	92
Cc1ccc(NS(=O)(=O)c2ccc(NC(=O)c3ccccc3C(=O)O)cc2)c(C)c1	.	.	.	.	64*	.

Source: PubChem
